Source: ChEMBL document CHEMBL1125243, “Design of potent oxytocin antagonists featuring D-tryptophan at position 2” (J Med Chem, 1991)
Numbered stars: 1 amine (or outer) side, 2 acyl side, 3 side chain; on linkers, the order of the positions; unused ones are H or OH. Bridge positions count the residues as written; N and C are the ends. Square brackets hold non-standard residues; d marks the D form. Peptide text beside a SMILES is read from it. X1 = O=C(CC1(S[*:2])CCCCC1)[*:1]

Species on record: Rattus norvegicus
Test: Antidiuretic potency was evaluated and expressed as effective dose.
Type: functional, Urine
Conditions: not given
How it was run: (§1)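 Antagonism tested in vivo in water-loaded rats under ethanol anesthesia, with ADH as the agonist standard. The effective dose is the antagonist amount that halves the response to agonist. An in vivo pA₂ was estimated by dividing the effective dose by an assumed volume of distribution of 67 mL/kg. Values reported as mean ± SE.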

Question: With `CC[C@H](C)[C@@H]1NC(=O)[C@H](Cc2ccccc2)NC(=O)[C@@H](Cc2c[nH]c3ccccc23)NC(=O)CC2(CCCCC2)SSC[C@@H](C(=O)N2CCC[C@H]2C(=O)N[C@@H](CCCN=C(N)N)C(=O)NCC(N)=O)NC(=O)[C@H](CC(N)=O)NC1=O` [listing 1 of 2 here] as the compound, how does the ED50 read?
Answer: The ED50 was 8.3 nM.

Question: For `CC[C@H](C)[C@@H]1NC(=O)[C@H](Cc2ccccc2)NC(=O)[C@@H](Cc2ccccc2)NC(=O)CC2(CCCCC2)SSC[C@@H](C(=O)N2CCC[C@H]2C(=O)N[C@@H](CCCN=C(N)N)C(=O)NCC(N)=O)NC(=O)[C@H](CC(N)=O)NC1=O` ([dF]FINCPRG-NH2; linker N-5 via X1) [listing 1 of 2 here], which ED50 is on record?
Answer: The ED50 was 0.87 M.

Question: For `CC[C@H](C)[C@@H]1NC(=O)[C@@H](Cc2c[nH]c3ccccc23)NC(=O)CC2(CCCCC2)SSC[C@@H](C(=O)N2CCC[C@H]2C(=O)N[C@@H](CCCN=C(N)N)C(=O)NCC(N)=O)NC(=O)[C@H](CC(N)=O)NC(=O)[C@H](CCC(N)=O)NC1=O` ([dW]IQNCPRG-NH2; linker N-5 via X1) [listing 1 of 2 here], which ED50 is on record?
Answer: The ED50 was < 1680 nM.

Species on record: Rattus norvegicus
Test: Effective dose (antagonist) that reduces the response to an agonist (oxytocin) by one-half.
Type: functional
Conditions: not given
How it was run: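 Isolated estrous rat uterus in Van Dyke-Hastings solution with 0.5 mM Mg²⁺; OT-evoked isometric contractions quantified as integrated peak area. Effective dose taken as molar antagonist concentration halving the agonist response; at least four separate assays.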

Question: `CC[C@H](C)[C@@H]1NC(=O)[C@@H](Cc2c[nH]c3ccccc23)NC(=O)CC2(CCCCC2)SSC[C@@H](C(=O)N2CCC[C@H]2C(=O)N[C@@H](CCCN=C(N)N)C(=O)NCC(N)=O)NC(=O)[C@H](CC(N)=O)NC(=O)[C@H]([C@@H](C)O)NC1=O` [listing 1 of 2 here] was tested. Which ED50 did it give?
Answer: The ED50 was 46.8 nM.

Question: Which ED50 does the source give for `CC[C@H](C)[C@@H]1NC(=O)[C@@H](Cc2c[nH]c3ccccc23)NC(=O)CC2(CCCCC2)SSC[C@@H](C(=O)N2CCC[C@H]2C(=O)N[C@@H](CCCN=C(N)N)C(=O)NCC(N)=O)NC(=O)[C@H](CC(N)=O)NC(=O)[C@H](C(C)C)NC1=O` [listing 1 of 2 here] here?
Answer: The ED50 was 26.9 nM.

Question: With `CC[C@H](C)[C@@H]1NC(=O)[C@H](Cc2ccccc2)NC(=O)[C@@H](Cc2c[nH]c3ccccc23)NC(=O)CC2(CCCCC2)SSC[C@@H](C(=O)N2CC=C[C@H]2C(=O)N[C@@H](CCCN=C(N)N)C(=O)NCC(N)=O)NC(=O)[C@H](CC(N)=O)NC1=O` [listing 1 of 2 here] as the compound, how does the ED50 read?
Answer: The ED50 was 38.6 nM.

Question: `CC[C@H](C)[C@@H]1NC(=O)[C@H]([C@@H](C)CC)NC(=O)[C@@H](Cc2c[nH]c3ccccc23)NC(=O)CC2(CCCCC2)SSC[C@@H](C(=O)N2CCC[C@H]2C(=O)N[C@@H](CCCN=C(N)N)C(=O)NCC(N)=O)NC(=O)[C@H](CC(N)=O)NC1=O` [listing 1 of 2 here] was tested. Which ED50 did it give?
Answer: The ED50 was 35.3 nM.

Question: For `CC[C@H](C)[C@@H]1NC(=O)[C@H](Cc2ccc(Cl)cc2)NC(=O)[C@@H](Cc2c[nH]c3ccccc23)NC(=O)CC2(CCCCC2)SSC[C@@H](C(=O)N2CCC[C@H]2C(=O)N[C@@H](CCCN=C(N)N)C(=O)NCC(N)=O)NC(=O)[C@H](CC(N)=O)NC1=O` [listing 1 of 2 here], which ED50 is on record?
Answer: The ED50 was 40.2 nM.

Question: With `NC(=O)CC[C@@H]1NC(=O)[C@H](Cc2ccccc2)NC(=O)[C@@H](Cc2c[nH]c3ccccc23)NC(=O)CC2(CCCCC2)SSC[C@@H](C(=O)N2CCC[C@H]2C(=O)N[C@@H](CCCN=C(N)N)C(=O)NCC(N)=O)NC(=O)[C@H](CC(N)=O)NC1=O` [listing 1 of 2 here] as the compound, how does the ED50 read?
Answer: The ED50 was 27 nM.

Question: `CCNC(=O)CNC(=O)[C@H](CCCN=C(N)N)NC(=O)[C@@H]1CCCN1C(=O)[C@@H]1CSSC2(CCCCC2)CC(=O)N[C@H](Cc2c[nH]c3ccccc23)C(=O)N[C@@H](Cc2ccccc2)C(=O)N[C@@H](CCC(N)=O)C(=O)N[C@@H](CC(N)=O)C(=O)N1` [listing 1 of 2 here] was tested. Which ED50 did it give?
Answer: Its ED50 is 32.9 nM.

Question: How did the ED50 turn out when `CC[C@H](C)[C@@H]1NC(=O)[C@H](Cc2ccccc2)NC(=O)[C@@H](Cc2c[nH]c3ccccc23)NC(=O)CC2(CCCCC2)SSC[C@@H](C(=O)N2CCC[C@H]2C(=O)N[C@@H](CCCN=C(N)N)C(=O)NCC(N)=O)NC(=O)[C@H](CC(N)=O)NC1=O` [listing 1 of 2 here] was run?
Answer: The ED50 was 30.9 nM.

Question: Which ED50 does the source give for `CC[C@H](C)[C@@H]1NC(=O)[C@H](Cc2ccccc2)NC(=O)[C@@H](Cc2ccccc2)NC(=O)CC2(CCCCC2)SSC[C@@H](C(=O)N2CCC[C@H]2C(=O)N[C@@H](CCCN=C(N)N)C(=O)NCC(N)=O)NC(=O)[C@H](CC(N)=O)NC1=O` ([dF]FINCPRG-NH2; linker N-5 via X1) [listing 1 of 2 here] here?
Answer: Its ED50 is 46.6 nM.

Species on record: Rattus norvegicus
Test: Competitive antagonist action against oxytocin contractile action in rat uterus(in vitro)
Type: functional
Conditions: read-out: pA2 (converted)
How it was run: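 Isolated uteri from rats in natural estrus, incubated in Van Dyke-Hastings solution with 0.5 mM Mg²⁺. Isometric contractions to synthetic OT recorded by force transducer; response quantified by integrating area under peaks. pA₂ determined by Schild method; at least four separate assays per antagonist.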

Question: Which Kb does the source give for `CC[C@H](C)[C@@H]1NC(=O)[C@@H](Cc2c[nH]c3ccccc23)NC(=O)CC2(CCCCC2)SSC[C@@H](C(=O)N2CCC[C@H]2C(=O)N[C@@H](CCCN=C(N)N)C(=O)NCC(N)=O)NC(=O)[C@H](CC(N)=O)NC(=O)[C@H]([C@@H](C)O)NC1=O` [listing 2 of 2 here] here?
Answer: Its Kb is 33.1 nM.

Question: How did the Kb turn out when `CC[C@H](C)[C@@H]1NC(=O)[C@@H](Cc2c[nH]c3ccccc23)NC(=O)CC2(CCCCC2)SSC[C@@H](C(=O)N2CCC[C@H]2C(=O)N[C@@H](CCCN=C(N)N)C(=O)NCC(N)=O)NC(=O)[C@H](CC(N)=O)NC(=O)[C@H](C(C)C)NC1=O` [listing 2 of 2 here] was run?
Answer: Its Kb is 26.3 nM.

Question: With `CC[C@H](C)[C@@H]1NC(=O)[C@H](Cc2ccccc2)NC(=O)[C@@H](Cc2c[nH]c3ccccc23)NC(=O)CC2(CCCCC2)SSC[C@@H](C(=O)N2CC=C[C@H]2C(=O)N[C@@H](CCCN=C(N)N)C(=O)NCC(N)=O)NC(=O)[C@H](CC(N)=O)NC1=O` [listing 2 of 2 here] as the compound, how does the Kb read?
Answer: The Kb was 38 nM.

Question: For `CC[C@H](C)[C@@H]1NC(=O)[C@H]([C@@H](C)CC)NC(=O)[C@@H](Cc2c[nH]c3ccccc23)NC(=O)CC2(CCCCC2)SSC[C@@H](C(=O)N2CCC[C@H]2C(=O)N[C@@H](CCCN=C(N)N)C(=O)NCC(N)=O)NC(=O)[C@H](CC(N)=O)NC1=O` [listing 2 of 2 here], which Kb is on record?
Answer: Its Kb is 34.7 nM.

Question: Which Kb does the source give for `CC[C@H](C)[C@@H]1NC(=O)[C@H](Cc2ccc(Cl)cc2)NC(=O)[C@@H](Cc2c[nH]c3ccccc23)NC(=O)CC2(CCCCC2)SSC[C@@H](C(=O)N2CCC[C@H]2C(=O)N[C@@H](CCCN=C(N)N)C(=O)NCC(N)=O)NC(=O)[C@H](CC(N)=O)NC1=O` [listing 2 of 2 here] here?
Answer: The Kb was 36.3 nM.

Question: How did the Kb turn out when `NC(=O)CC[C@@H]1NC(=O)[C@H](Cc2ccccc2)NC(=O)[C@@H](Cc2c[nH]c3ccccc23)NC(=O)CC2(CCCCC2)SSC[C@@H](C(=O)N2CCC[C@H]2C(=O)N[C@@H](CCCN=C(N)N)C(=O)NCC(N)=O)NC(=O)[C@H](CC(N)=O)NC1=O` [listing 2 of 2 here] was run?
Answer: Its Kb is 26.3 nM.

Question: With `CCNC(=O)CNC(=O)[C@H](CCCN=C(N)N)NC(=O)[C@@H]1CCCN1C(=O)[C@@H]1CSSC2(CCCCC2)CC(=O)N[C@H](Cc2c[nH]c3ccccc23)C(=O)N[C@@H](Cc2ccccc2)C(=O)N[C@@H](CCC(N)=O)C(=O)N[C@@H](CC(N)=O)C(=O)N1` [listing 2 of 2 here] as the compound, how does the Kb read?
Answer: Its Kb is 32.4 nM.

Question: Which Kb does the source give for `CC[C@H](C)[C@@H]1NC(=O)[C@H](Cc2ccccc2)NC(=O)[C@@H](Cc2c[nH]c3ccccc23)NC(=O)CC2(CCCCC2)SSC[C@@H](C(=O)N2CCC[C@H]2C(=O)N[C@@H](CCCN=C(N)N)C(=O)NCC(N)=O)NC(=O)[C@H](CC(N)=O)NC1=O` [listing 2 of 2 here] here?
Answer: Its Kb is 30.9 nM.

Question: For `CC[C@H](C)[C@@H]1NC(=O)[C@H](Cc2ccccc2)NC(=O)[C@@H](Cc2ccccc2)NC(=O)CC2(CCCCC2)SSC[C@@H](C(=O)N2CCC[C@H]2C(=O)N[C@@H](CCCN=C(N)N)C(=O)NCC(N)=O)NC(=O)[C@H](CC(N)=O)NC1=O` ([dF]FINCPRG-NH2; linker N-5 via X1) [listing 2 of 2 here], which Kb is on record?
Answer: The Kb was 44.7 nM.

Species on record: Rattus norvegicus
Test: Antidiuretic action in water-loaded rats under ethanol anesthesia.
Type: functional, organism-based
Conditions: Urine, read-out: pA2 (converted)
How it was run: as §1

Question: With `CC[C@H](C)[C@@H]1NC(=O)[C@H](Cc2ccccc2)NC(=O)[C@@H](Cc2c[nH]c3ccccc23)NC(=O)CC2(CCCCC2)SSC[C@@H](C(=O)N2CCC[C@H]2C(=O)N[C@@H](CCCN=C(N)N)C(=O)NCC(N)=O)NC(=O)[C@H](CC(N)=O)NC1=O` [listing 2 of 2 here] as the compound, how does the Kb read?
Answer: Its Kb is 7.94 nM.

Question: With `CC[C@H](C)[C@@H]1NC(=O)[C@H](Cc2ccccc2)NC(=O)[C@@H](Cc2ccccc2)NC(=O)CC2(CCCCC2)SSC[C@@H](C(=O)N2CCC[C@H]2C(=O)N[C@@H](CCCN=C(N)N)C(=O)NCC(N)=O)NC(=O)[C@H](CC(N)=O)NC1=O` ([dF]FINCPRG-NH2; linker N-5 via X1) [listing 2 of 2 here] as the compound, how does the Kb read?
Answer: The Kb was 8.13 nM.

Question: Which Kb does the source give for `CC[C@H](C)[C@@H]1NC(=O)[C@@H](Cc2c[nH]c3ccccc23)NC(=O)CC2(CCCCC2)SSC[C@@H](C(=O)N2CCC[C@H]2C(=O)N[C@@H](CCCN=C(N)N)C(=O)NCC(N)=O)NC(=O)[C@H](CC(N)=O)NC(=O)[C@H](CCC(N)=O)NC1=O` ([dW]IQNCPRG-NH2; linker N-5 via X1) [listing 2 of 2 here] here?
Answer: The Kb was > 1380 nM.
